Active and inactive are the calls of the source. The calls are words filed in the database; no cut-off is given here. Where a SMILES comes first, the peptide text is derived from it. [ ]: non-standard residue; d: D form. pY = N[C@@H](Cc1ccc(OP(=O)(O)O)cc1)C(=O)O
Assays:
[1] = biological target: T1, Signal transducer and activator of transcription 3 (Homo sapiens, UniProt P40763); test: (§1) Displacement of 5-carboxyfluorescein GpYLPQTV-NH2 probe from C-terminal 6His-tagged recombinant human STAT3 (127 to 711 residues) SH2 domain extracted from Escherichia coli BL21 (DE3) assessed as inhibition of dimerization preincubated for 10 mins followed by probe addition and measured after 30 mins by fluorescence polarization assay
[2] = biological target: T1, Signal transducer and activator of transcription 3; test: as §1, with “30” for “10”
[3] = biological target: T1, Signal transducer and activator of transcription 3; test: as §1, with “60” for “10”
[4] = biological target: T1, Signal transducer and activator of transcription 3; test: Inhibition of C-terminal 6His-tagged recombinant human STAT3 (127 to 711 residues) DNA-binding activity transfected in v-Src transformed mouse NIH3T3 cell nuclear extract preincubated for 10 mins followed by addition of radiolabeled hSIE and measured after 30 mins by EMSA analysis; assay type: subcellular, Nucleus
[5] = biological target: T1, Signal transducer and activator of transcription 3; test: Inhibition of C-terminal 6His-tagged recombinant human STAT3 (127 to 711 residues) DNA-binding activity transfected in v-Src transformed mouse NIH3T3 cell nuclear extract preincubated for 60 mins followed by addition of radiolabeled hSIE and measured after 30 mins by EMSA analysis; assay type: subcellular, Nucleus
[6] = biological target: T1, Signal transducer and activator of transcription 3; test: (§2) Inhibition of recombinant wild type tyrosine phosphorylated C-terminal 6His tagged human STAT3 (127 to 711 residues) DNA-binding activity transfected in v-Src transformed mouse NIH3T3 cell nuclear extract preincubated for 30 mins followed by addition of radiolabeled hSIE and measured after 30 mins by EMSA analysis; assay type: subcellular, Nucleus
[7] = biological target: Signal transducer and activator of transcription 3 (Homo sapiens, UniProt P40763, C328A); test: as §2, with “STAT3 C328A mutant” for “STAT3”; assay type: subcellular, Nucleus
[8] = biological target: Signal transducer and activator of transcription 3 (Homo sapiens, UniProt P40763, C542S); test: as §2, with “STAT3 C542S mutant” for “STAT3”; assay type: subcellular, Nucleus
[9] = tested on: PANC-1; test: Inhibition of STAT3/EGFR protein-protein interaction in human PANC-1 cells at 3 uM incubated for 8 hrs by immunoblotting analysis; assay type: cell-based
Outline: (§3)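 Panc-1 pancreatic cancer cells treated 8 h; whole-cell lysates prepared, EGFR, gp130, Src or JAK2 immunoprecipitated and immunoblotted for Stat3; control cells given 0.1% DMSO; 2 independent determinations.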

[10] = tested on: PANC-1; test: Inhibition of STAT3/gp130 protein-protein interaction in human PANC-1 cells at 3 uM incubated for 8 hrs by immunoblotting analysis; assay type: cell-based; outline: as §3
[11] = biological target: JAK2-STAT3 (Homo sapiens) (UniProt O60674+P40763); test: Inhibition of STAT3/JAK2 protein-protein interaction in human PANC-1 cells at 3 uM incubated for 8 hrs by immunoblotting analysis; assay type: cell-based
[12] = tested on: PANC-1; test: Inhibition of STAT3/Src protein-protein interaction in human PANC-1 cells at 3 uM incubated for 8 hrs by immunoblotting analysis; assay type: cell-based; outline: as §3

T1 sequence (P40763 whole entry, the tested form may be a part): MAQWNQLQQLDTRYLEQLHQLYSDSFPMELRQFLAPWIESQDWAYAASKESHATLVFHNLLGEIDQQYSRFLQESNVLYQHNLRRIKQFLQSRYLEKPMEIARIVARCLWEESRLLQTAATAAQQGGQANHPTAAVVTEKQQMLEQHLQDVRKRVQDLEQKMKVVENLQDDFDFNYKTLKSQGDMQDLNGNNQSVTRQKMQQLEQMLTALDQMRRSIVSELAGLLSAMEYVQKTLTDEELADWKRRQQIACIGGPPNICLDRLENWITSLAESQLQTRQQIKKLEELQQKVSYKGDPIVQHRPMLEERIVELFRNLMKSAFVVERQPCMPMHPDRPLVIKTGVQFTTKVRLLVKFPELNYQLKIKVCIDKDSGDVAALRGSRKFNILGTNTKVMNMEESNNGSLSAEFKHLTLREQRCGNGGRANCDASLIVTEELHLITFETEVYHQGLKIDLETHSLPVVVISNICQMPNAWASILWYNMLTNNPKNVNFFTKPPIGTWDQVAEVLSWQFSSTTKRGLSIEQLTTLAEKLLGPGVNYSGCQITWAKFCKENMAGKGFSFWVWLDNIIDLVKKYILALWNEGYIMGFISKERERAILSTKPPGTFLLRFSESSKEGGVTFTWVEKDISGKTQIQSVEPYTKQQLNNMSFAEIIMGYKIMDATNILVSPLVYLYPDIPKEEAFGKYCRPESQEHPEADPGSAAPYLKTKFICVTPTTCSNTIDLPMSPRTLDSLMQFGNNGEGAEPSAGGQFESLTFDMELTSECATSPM
Chain of Signal transducer and activator of transcription 3 (Homo sapiens, UniProt P40763, C328A) (P40763 2-770 C328A limits assumed): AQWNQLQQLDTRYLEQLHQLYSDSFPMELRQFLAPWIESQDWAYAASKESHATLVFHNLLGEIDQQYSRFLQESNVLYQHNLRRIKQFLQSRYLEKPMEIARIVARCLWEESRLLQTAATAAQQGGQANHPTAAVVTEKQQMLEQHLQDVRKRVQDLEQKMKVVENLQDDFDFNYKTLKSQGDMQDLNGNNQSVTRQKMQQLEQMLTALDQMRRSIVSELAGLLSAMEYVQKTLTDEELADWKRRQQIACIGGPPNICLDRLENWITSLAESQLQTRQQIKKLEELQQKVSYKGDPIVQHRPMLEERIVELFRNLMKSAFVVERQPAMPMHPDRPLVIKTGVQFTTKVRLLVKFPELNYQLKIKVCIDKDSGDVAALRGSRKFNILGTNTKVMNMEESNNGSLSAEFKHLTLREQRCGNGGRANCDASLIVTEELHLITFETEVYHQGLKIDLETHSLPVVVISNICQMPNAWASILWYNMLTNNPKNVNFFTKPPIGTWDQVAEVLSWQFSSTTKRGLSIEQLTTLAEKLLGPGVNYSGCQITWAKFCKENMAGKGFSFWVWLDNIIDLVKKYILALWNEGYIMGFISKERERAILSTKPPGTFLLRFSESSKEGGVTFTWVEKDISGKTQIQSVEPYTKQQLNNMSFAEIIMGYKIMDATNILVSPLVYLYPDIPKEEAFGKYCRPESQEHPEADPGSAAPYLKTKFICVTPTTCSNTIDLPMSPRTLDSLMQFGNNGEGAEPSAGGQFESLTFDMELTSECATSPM
Chain of Signal transducer and activator of transcription 3 (Homo sapiens, UniProt P40763, C542S) (P40763 2-770 C542S limits assumed): as the sequence (P40763 2-770 C328A limits assumed) above, with A327C, C541S counted along it

With `CN(CC(=O)N(Cc1ccc(C2CCCCC2)cc1)c1ccc(C(=O)O)c(O)c1)S(=O)(=O)c1c(F)c(F)c(Cl)c(F)c1F` the IC50 [1] was 48.4 µM, the IC50 [2] was 41.4 µM and the IC50 [3] was 35.5 µM.
`CC(C)C[C@H](NC(=O)[C@H](Cc1ccc(OP(=O)(O)O)cc1)NC(=O)CN)C(=O)N1CCC[C@H]1C(=O)N[C@@H](CCC(N)=O)C(=O)N[C@H](C(=O)N[C@H](C(=O)O)C(C)C)[C@@H](C)O` (H-G[pY]LPQTV-OH) was tested, and the IC50 [1] was 0.29 µM, the IC50 [2] was 0.22 µM and the IC50 [3] was 0.19 µM.
`O=C([C@H]1CCN1S(=O)(=O)c1c(F)c(F)c(F)c(F)c1F)N(Cc1ccc(C2CCCCC2)cn1)c1ccc2c(=O)[nH]ncc2c1` gave an IC50 [4] of 1500 nM, an IC50 [5] of 380 nM and an IC50 [6] of 4.8 µM. The IC50 [7] was 8.8 µM, the IC50 [8] was 5.5 µM and the IC50 [1] was greater than 600 µM. The IC50 [2] was greater than 600 µM, the IC50 [3] was greater than 600 µM and the inhibition [9] was “Active”. For the same compound, the inhibition [10] was “Active”, the inhibition [11] was “Active” and the inhibition [12] was “inactive”.
For `Cc1ccc(S(=O)(=O)N2CC[C@@H]2C(=O)N(Cc2ccc(C3CCCCC3)cn2)c2ccc(C(=O)O)c(O)c2)cc1`, the IC50 [1] was 86.4 µM, the IC50 [2] was 83.6 µM and the IC50 [3] was 82.5 µM.
`O=C(O)c1ccc(N(Cc2cnc(C3CCCCC3)cn2)C(=O)[C@H]2CCN2S(=O)(=O)c2c(F)c(F)c(Cl)c(F)c2F)cc1O` was tested, and the IC50 [1] was 190 µM, the IC50 [2] was 186 µM and the IC50 [3] was 181 µM.

Source: ChEMBL document CHEMBL5579791, “Azetidine ring, salicylic acid, and salicylic acid bioisosteres as determinants of the binding characteristics of novel potent compounds to Stat3” (Bioorg Med Chem Lett, 2024)
